Article PMC6645473 (ACS Omega, 2018)
“Also recorded” adds a separate entry of the source. Where no end group is shown, it is not given here. [ ]: non-standard residue; d: D form. Nle = CCCC[C@H](N)C(=O)O; Nva = CCC[C@H](N)C(=O)O; Aib = CC(C)(N)C(=O)O

How the values were obtained:
[1] = system: Aβ1–42 toxicity in PC-12 cells; assay: MTT cell viability assay, Aβ1–42 co-incubated with tetrapeptides; assay type: cell-based; settings: calculated from OD570 of MTT assay in PC-12 cells
Summary of the method: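 PC-12 cells were grown in F-12K with 5% FBS and 10% horse serum and used at 70% confluence. For the assay, medium was switched to F-12K with 10% FBS, and cells were seeded at 17 000/well overnight. Monomerized Aβ1–42 was added with test peptide (DMSO stock diluted in PBS; 1:1, 1:5, 1:10) for 6 h. MTT was then added for 4 h, followed by DMSO solubilization and OD570. Inhibition % = 100×(OD peptide+Aβ − OD Aβ)/(OD control − OD Aβ).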

Aβ1–42 [2] = target: T1, Aβ1–42 (Homo sapiens, UniProt P05067); assay: Electron microscopy; settings: HRTEM and STEM, Aβ1–42/test peptide 1:5, 37 °C, 72 h
T1 sequence (P05067 672-713): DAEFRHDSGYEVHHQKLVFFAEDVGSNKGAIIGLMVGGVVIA
Summary of the method: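 HFIP-treated Aβ1–42 (50 μM in 10 mM sodium phosphate buffer, pH 7.4) mixed in equal volumes with test or control tetrapeptide (250 μM, from DMSO stock) to give 1:5, then held 72 h at 37 °C. Peptides alone were imaged too. Samples were fixed on carbon-coated copper grids with 0.5% glutaraldehyde, washed in water, negatively stained with 2% uranyl acetate and imaged at 120 keV.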

[3] = Electron microscopy of tetrapeptides incubated alone; assay type: physicochemical; settings: HRTEM and STEM, peptide alone in SPB pH 7.4, 37 °C, 72 h
Summary of the method: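 Test peptide stock (5 mM in DMSO) diluted to 250 μM in 10 mM SPB, pH 7.4, and incubated alone at 37 °C for 72 h. A droplet is fixed on carbon-coated copper grids with 0.5% glutaraldehyde, washed with ultrapure water and negatively stained with 2% uranyl acetate. Grids are imaged by HRTEM/STEM at 120 keV.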

[4] = system: Aβ1–40 toxicity for PC-12 cells; assay: MTT cell viability assay with Aβ1–40; assay type: cell-based; settings: data not shown
Aβ1–42 [5] = target: T1, Aβ1–42; assay: ThT fluorescence assay of Aβ1–42 aggregation; assay type: biochemical; settings: Aβ1–42 2 μM + peptide 20 μM (1:10), Aβ1–42 alone = 100%, n = 3
Summary of the method: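 Aβ1–42 (2 μM) was incubated with test peptide at 1:10 in wells containing ThT (2.5 μM, glycine-NaOH pH 8.5), at 37 °C with shaking at 200 rpm. Fluorescence (ex 445/em 485 nm) was read at intervals over 7 days. Blank was subtracted, and RFU was normalized to the Aβ1–42-alone rise over ThT alone (100%). Triplicates were averaged.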

Aβ1–42 [6] = target: T1, Aβ1–42; assay: Circular dichroism secondary structure analysis of Aβ1–42; assay type: biochemical; settings: CD, Aβ1–42/peptide 1:5, 12 h, 37 °C
Summary of the method: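 Aβ1–42 (NaOH stock diluted to 20 μM in sodium phosphate buffer) mixed 1:5 with test peptide (TFE stock diluted to 100 μM), 12 h at 37 °C. Spectra taken at 0 and 12 h, 190–260 nm, 37 °C, 1 mm cell, 50 nm/min, 2 nm bandwidth, averaging 3 scans. Buffer blank and inhibitor-alone spectra subtracted, then deconvolution into secondary-structure percentages.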

Substance	inhibition (%) of Aβ1–42 (2 μM) ([1]; test peptide 2 μM) [%]	inhibition (%) of Aβ1–42 (2 μM) ([1]; test peptide 10 μM) [%]	inhibition (%) of Aβ1–42 (2 μM) ([1]; test peptide 20 μM) [%]	other results
Ile-Val-Ile-Ala [compound 7]	0	3.0	2.0	–
Leu-Val-Ile-Ala [compound 5]	0	0	0	–
Pro-Pro-Ile-Ala [compound 25]	14.0	39.0	90.0	–
Pro-Val-Ile-Ala [compound 9]	0	0	0	–
VVI[dA] [compound 39]	0	–	4.0	–
VVI[dF] [compound 43]	0	0	4.0	morphology of Aβ1–42 aggregates upon co-incubation (Aβ1–42 [2]): small truncated aggregates were found in bunches; self-aggregation of peptide incubated alone [3]: large clusters of amorphous aggregates
VV[Aib]A [compound 34]	1.0	0	11.0	–
VV[Nle]A [compound 38]	0	0	0	–
VV[Nva]A [compound 37]	0	0	1.0	–
VV[dA]A [compound 27]	0	0	11.0	–
VV[dF]A [compound 35]	4.0	10.0	9.0	–
VV[dI]A [compound 26]	0	0	0	–
VV[dL]A [compound 28]	0	2.0	10.0	–
VV[dP]A [compound 32]	27.0	26.0	21.0	–
VV[dV]A [compound 30]	0	0	0	–
V[Aib]IA [compound 20]	0	22.0	–	inhibition of Aβ1–40 toxicity [4]: did not show inhibition; also recorded: lack of activity; RFU, time-dependent ThT study (Aβ1–42 [5]; at 24 h): 6%; RFU, time-dependent ThT study (Aβ1–42 [5]; at 3 days): 4%; RFU, time-dependent ThT study (Aβ1–42 [5]; at 5 days): 10.9%; RFU, time-dependent ThT study (Aβ1–42 [5]; at 7 days): 11.4%; random coil form of Aβ1–42 co-incubated with inhibitor (Aβ1–42 [6]; Aβ1–42 alone at 12 h 42.3%): 58.5%; β-sheet conformation of Aβ1–42 co-incubated with inhibitor (Aβ1–42 [6]; Aβ1–42 alone at 12 h 47.1%): 14.2%; morphology of Aβ1–42 aggregates upon co-incubation (Aβ1–42 [2]): no such aggregates were formed; self-aggregation of peptide incubated alone [3]: did not exhibit any self-aggregation
V[dA]IA [compound 13]	0	0	0	–
V[dF]IA [compound 21]	0	5.0	0	–
V[dI]IA [compound 16]	20.0	20.0	27.0	–
V[dL]IA [compound 14]	5.0	0	1.0	–
V[dP]IA [compound 18]	7.0	20.0	64.0	–

Substance	inhibition (%) of Aβ1–42 (2 μM) ([1]; test peptide 2 μM) [%]	inhibition (%) of Aβ1–42 (2 μM) ([1]; test peptide 10 μM) [%]	inhibition (%) of Aβ1–42 (2 μM) ([1]; test peptide 20 μM) [%]	other results
V[dV]IA [compound 12]	0	0	0	–
Val-Ile-Ile-Ala [compound 17]	0	0	0	–
Val-Leu-Ile-Ala [compound 15]	0	0	13.0	–
Val-Pro-Ile-Ala [compound 19]	16.0	17.0	24.0	–
Val-Val-Ile-Ala [compound 1, reference compound]	8.0	30.0	–	–
Val-Val-Ile-Ile [compound 42]	24.0	27.0	29.0	–
Val-Val-Ile-Leu [compound 41]	0	0	0	–
Val-Val-Ile-Phe [compound 44]	0	0	0	–
Val-Val-Ile-Val [compound 40]	4.0	13.0	9.0	–
Val-Val-Leu-Ala [compound 29]	10.0	0	0	–
Val-Val-Phe-Ala [compound 36]	0	0	0	–
Val-Val-Pro-Ala [compound 33]	0	0	3.0	–
Val-Val-Val-Ala [compound 31]	0	0	3.0	–
[Aib]VIA [compound 10]	1.0	9.0	13.0	–
[Aib][Aib]IA [compound 24]	13.0	18.0	73.0	–
[Nva]VIA [compound 11]	0	0	0	–
[dA]VIA [compound 3]	0	0	0	–
[dI]VIA [compound 6]	0	0	0	–
[dL]VIA [compound 4]	0	0	2.0	–
[dP]VIA [compound 8]	5.0	9.0	4.0	–
